From ChEMBL document CHEMBL1125321, “Synthesis and biological activity of 13-epi-avermectins: potent anthelmintic agents with an increased margin of safety” (J Med Chem, 1992)

Assays:
Artemia salina = assay: Compound is evaluated in vitro for brine shrimp (Artemia salina) activity.; format: functional
[1] = tested on: Trichostrongylus colubriformis; assay: Compound is evaluated in vivo for anthelmintic activity against Trichostrongylus colubriformis (T.c) parasite in sheep; activity at 0.1 mg/kg; format: functional
Procedure, shortened: (§1)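 Sheep with patent infections randomly assigned; one sheep per compound, two vehicle-only controls. Single oral dose 0.1 mg/kg. Necropsy 7 days post-dose, residual worm burdens counted. Efficacy as % reduction from control, scored 0 = <50%, 1 = 51-75%, 2 = 76-95%, 3 = >95%.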

[2] = tested on: Teladorsagia circumcincta; assay: Compound is evaluated in vivo for anthelmintic activity against Ostertagia circumcincta (Os. c) parasite in sheep; activity at 0.1 mg/kg; format: functional; procedure, shortened: as §1
Cooperia [3] = assay: Compound is evaluated in vivo for anthelmintic activity against Cooperia species (C. species) parasite in sheep; activity at 0.1 mg/kg; format: functional
Procedure, shortened: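 Sheep with patent nematode infections, randomly assigned to treatment or control; one sheep per compound, two vehicle-only controls. Single oral dose of 0.1 mg/kg. Necropsy 7 days after dosing to count residual worm burdens. Efficacy is % reduction from control, scored 0 = <50%, 1 = 51–75%, 2 = 76–95%, 3 = >95%.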

Haemonchus contortus = assay: Compound is evaluated in vivo for anthelmintic activity against Haemonchus contortus (H.c) parasite in sheep; activity at 0.1 mg/kg; format: functional; procedure, shortened: as §1
[4] = Compound is evaluated for acute toxicity in mice; format: organism-based; details: mouse, in vivo
Procedure, shortened: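 Male CD-1 mice, groups of five per dose randomly allocated; several doses given orally in vehicle by calibrated syringe with blunt-tipped needle. Deaths counted 7 days after dosing; estimated LD50 derived by the method of dose-pair responses.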

[5] = tested on: Oesophagostomum columbianum; assay: Compound is evaluated in vivo for anthelmintic activity against Oesophagostomum columbianum (Oe. c) parasite in sheep; activity at 0.1 mg/kg; format: functional; procedure, shortened: as §1
Trichostrongylus axei = assay: Compound is evaluated in vivo for anthelmintic activity against Trichostrongylus axei (T.a) parasite in sheep; activity at 0.1 mg/kg; format: functional; procedure, shortened: as §1
Cooperia [6] = assay: Compound is evaluated in vivo for anthelmintic activity against Cooperia species (C. species) parasite in sheep; activity at 0.1 mg/kg; value ranges from 76-95%; format: functional; procedure, shortened: as §1

SMILES | IC100 (Artemia salina) | Activity [1] | Activity [2] | Activity (Cooperia [3]) | Activity (Haemonchus contortus) | LD50 [4] | Activity [5] | Activity (Trichostrongylus axei) | Activity (Cooperia [6])
CC[C@H](C)[C@H]1O[C@@]2(C[C@@H]3C[C@@H](C/C=C(\C)[C@H](O[C@@H]4C[C@H](OC)C(O[C@H]5C[C@H](OC)[C@@H](O)[C@H](C)O5)[C@H](C)O4)[C@@H](C)/C=C/C=C4\CO[C@@H]5[C@H](O)C(C)=C[C@@H](C(=O)O3)[C@]45O)O2)C[C@H](O)[C@@H]1C (some centres undefined) | 20850 ng/mL |  |  |  |  |  |  |  | 
CC[C@H](C)[C@H]1O[C@]2(C=C[C@@H]1C)C[C@@H]1C[C@@H](C/C=C(\C)[C@H](O[C@@H]3C[C@H](OC)C(O[C@H]4C[C@H](OC)[C@@H](O)[C@H](C)O4)[C@H](C)O3)[C@@H](C)/C=C/C=C3\CO[C@@H]4[C@H](O)C(C)=C[C@@H](C(=O)O1)[C@]34O)O2 (some centres undefined) | 10415 ng/mL |  |  |  |  |  |  |  | 
CC[C@H](C)[C@H]1O[C@@]2(C[C@@H]3C[C@@H](C/C=C(\C)[C@H](O[C@H]4C[C@H](OC)C(O[C@H]5C[C@H](OC)[C@@H](O)[C@H](C)O5)[C@H](C)O4)[C@@H](C)/C=C/C=C4\CO[C@@H]5[C@H](O)C(C)=C[C@@H](C(=O)O3)[C@]45O)O2)C[C@H](O)[C@@H]1C (some centres undefined) | 650 ng/mL | >95% | >95% | >95% | >95% | 540 mg/kg | >95% | >95% | 
CC[C@H](C)[C@H]1O[C@]2(C=C[C@@H]1C)C[C@@H]1C[C@@H](C/C=C(\C)[C@H](O[C@H]3C[C@H](OC)C(O[C@H]4C[C@H](OC)[C@@H](O)[C@H](C)O4)[C@H](C)O3)[C@@H](C)/C=C/C=C3\CO[C@@H]4[C@H](O)C(C)=C[C@@H](C(=O)O1)[C@]34O)O2 (some centres undefined) | 870 ng/mL | >95% | >95% |  | >95% | 160 mg/kg | >95% | >95% | 76%
CC[C@H](C)[C@H]1O[C@]2(C=C[C@@H]1C)C[C@@H]1C[C@@H](C/C=C(\C)[C@@H](O[C@H]3C[C@H](OC)[C@@H](O[C@H]4C[C@H](OC)[C@@H](O)[C@H](C)O4)[C@H](C)O3)[C@@H](C)/C=C/C=C3\CO[C@@H]4[C@H](O)C(C)=C[C@@H](C(=O)O1)[C@]34O)O2 [ABAMECTIN COMPONENT B1A] | 356 ng/mL |  |  |  |  | 19 mg/kg |  |  | 
CCC(C)C1O[C@]2(C=C[C@@H]1C)C[C@@H]1CC(C/C=C(\C)[C@@H](OC3C[C@H](OC)[C@@H](OC4C[C@H](OC)[C@@H](O)[C@H](C)O4)[C@H](C)O3)[C@@H](C)/C=C/C=C3\COC4[C@H](O)C(C)=CC(C(=O)O1)[C@]34O)O2 (some centres undefined) [AVERMECTIN B1A] |  | >95% | >95% | >95% | >95% |  | >95% | >95% | 
COC1CC(OC2C(C)OC(O[C@@H]3/C(C)=C/C[C@@H]4C[C@@H](C[C@]5(CC(O)[C@H](C)[C@@H](C(C)C)O5)O4)OC(=O)[C@@H]4C=C(C)[C@@H](O)[C@H]5OC/C(=C\C=C\[C@@H]3C)[C@]54O)CC2OC)OC(C)C1O (some centres undefined) [AVERMECTIN B2] | 220 ng/mL | >95% | >95% | >95% | >95% | 50 mg/kg | >95% | >95% | 
